STAT1 activator = increases IFN-gamma driven STAT1 reporter signal; AID 932; NIH 3T3 STAT1-luciferase reporter, luminescence; 100% = IFN-gamma alone, no compound; actives 2.6% (n = 200,000); activation (% of control), % at 5.5 µM;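 active = activation above the screen-wide mean activation plus 3 SD, cut at about 130% in these data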;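 note: raw ratio to IFN-gamma control signal so 100% means no change and 0% no light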
NF-kB neuron act = compounds increasing NF-kB expression in human neuronal cells; AID 1239; NF-kB reporter expression; stronger effect = higher value; fold change at 12.5 µM; actives 1.6% (n = 190,000); in the data active = fold change above about 3.3
FLuc inhib CS = inhibits firefly luciferase, flagging false hits in luciferase inhibition screens; ATPLite firefly luciferase biochemical luminescence, 10 min; inhibition, % at 10 µM; actives 1.5% (n = 200,000); AID 1006;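 active = inhibition above about 50% when tested at 10 µM, limit read from the data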
Target sequence (P08659 whole entry, looked up): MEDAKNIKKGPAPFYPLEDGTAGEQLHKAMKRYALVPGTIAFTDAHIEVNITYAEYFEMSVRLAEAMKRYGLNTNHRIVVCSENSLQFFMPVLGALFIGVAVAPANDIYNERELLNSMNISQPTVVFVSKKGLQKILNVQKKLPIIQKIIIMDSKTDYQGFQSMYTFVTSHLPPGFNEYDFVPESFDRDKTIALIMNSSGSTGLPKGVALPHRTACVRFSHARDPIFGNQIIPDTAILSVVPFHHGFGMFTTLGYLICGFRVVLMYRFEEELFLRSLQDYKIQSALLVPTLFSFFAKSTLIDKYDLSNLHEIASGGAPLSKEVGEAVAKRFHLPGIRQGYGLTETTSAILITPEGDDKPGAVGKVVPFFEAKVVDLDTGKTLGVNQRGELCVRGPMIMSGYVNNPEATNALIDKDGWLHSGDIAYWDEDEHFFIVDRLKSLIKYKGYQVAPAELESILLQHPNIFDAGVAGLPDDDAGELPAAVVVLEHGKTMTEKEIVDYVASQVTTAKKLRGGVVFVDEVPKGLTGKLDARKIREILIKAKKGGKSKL
APP transl inh = APP translation inhibition. SH-SY5Y APP 5'UTR-luciferase reporter, luminescence. inhibition, % at 2 µM. actives 0.82% (n = 190,000). AID 1285;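 active = inhibition above a set limit, derived from the sample mean plus 3 SD, cut at about 45% in these data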
APP 5'UTR act = activates APP 5'UTR luciferase reporter. AID 1276. activation, % at 2 µM. actives 1% (n = 190,000). SH-SY5Y APP 5'UTR luciferase reporter, luminescence; zero percent = DMSO vehicle wells;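 active = activation above a set limit, based on mean plus 3 SD of controls, cut at about 140% in these data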
FLuc stim CS = firefly luciferase counter-screen for stimulation assays; P08659; ATPlite luciferase biochemical, luminescence, 10 min; 0 = ATP-free wells, 1 = DMSO control; activation factor at 10 µM; 200,000 tested, under 10 active; AID 1027;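 active = luciferase activation factor, scaled between plate controls, of at least 2 with compound at 10 µM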
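Material: Luciferase/luciferin reagent mix; Doses: test compounds dosed from 2 mM stocks in 100% DMSO; Schedule: 10 min incubation after luciferase reagent addition, room temperature; Measured by: luminescence from luciferase reaction; Read-out: luminescence gain marking luciferase activators.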
Active calls of the source: *; / = no result shown. Only some compounds are listed: those with a hit (about 4.8% of all), similar ones and a draw of the others.

SMILES	STAT1 activator	NF-kB neuron act	FLuc inhib CS	APP transl inh	APP 5'UTR act	FLuc stim CS
CCOc1ccc(C(=O)Nc2cccc(C(=O)O)c2)cc1Cl	34	6.2*	79*	-76	76	0.2
CC(=O)c1sc(Nc2nc(C)cc(C)n2)nc1C	99	1.2	3	83*	-83	1
COc1ccc(C(=O)Oc2coc(CSc3nnc(NC(=O)c4cccs4)s3)cc2=O)cc1	99	1	0	-8	8	1
O=C(Nc1ncc(Cc2cccc([N+](=O)[O-])c2)s1)c1ccco1	112	1.1	-7	-47	47	1.1
c1ccc2c(C3=NNC(=NC4CC4)SC3)c[nH]c2c1	123	2.5	53*	-119	119	0.5
COc1ccccc1NC(=O)c1oc2ccccc2c1NC(=O)c1cc(OC)c(OC)c(OC)c1	102	/	/	-5	5	/
O=[N+]([O-])c1ccc(-c2nc(=S)c3c(o2)CCCC3)cc1	93	1.3	-6	-16	16	1.1
Cc1ccccc1S(=O)(=O)/N=C(/c1ccccc1)N1CCOCC1	103	1.9	-8	1	-1	1.1
O=C(C1=C[C@H](c2ccccc2)C[C@H](OCc2ccc(CO)cc2)O1)N1CCOCC1	101	1.1	-7	-8	7	1.1
Cc1ccc(CN=C(N)Nc2nc(C)cc(C)n2)cc1	92	1.5	-11	71*	-71	1.1
Cc1cc(SC(C)C(=O)Nc2ncc(Cl)cc2Cl)nc2ccccc12 (stereo not given)	103	3.4*	-5	1	-1	1
Cc1ccccc1N=Nc1c(C)[nH]n(-c2ccccc2)c1=O	113	1.3	-3	7	-7	1
Cc1ccc(CN2CCN(CCC(C)C)C(CCO)C2)s1 (stereo not given)	98	1.3	-2	-1	1	1
Cc1c(C(=O)Nc2nc3ccccc3[nH]2)oc2ccccc12	162*	8.1*	53*	-182	182*	0.5
COc1ccc(S(=O)(=O)NC(C)CCc2ccccc2)cc1 (stereo not given)	95	1.1	-4	-21	21	1
Cn1c(=O)n(C/C=C/c2ccccc2)c(=O)c2c1nc1n2CCCN1c1ccc(F)cc1	98	0.67	1	11	-11	1
O=C(Nc1cccc2ncccc12)c1cc2ccccc2o1	104	1.2	3	-3	3	1
O=C(COC(=O)CN1C(=O)c2ccccc2C1=O)Nc1ccc(S(=O)(=O)N2CCCC2)cc1	101	0.89	-11	50*	-50	1.1
COc1ccc(/C=C2\SC(=N)N(c3nccs3)C2=O)cc1OC	97	1.2	77*	22	-22	0.2
CN1C(=O)S/C(=C/c2cccnc2)C1=O	95	1.2	-6	-11	11	1.1
Oc1ccc(/C=C/c2ccc3ccccc3n2)cc1	33	2.6	86*	-55	55	0.1
Cc1ccc(CS(=O)(=O)c2ccccc2-c2nnc(-c3ccc(Cl)cc3)o2)cc1	102	1.1	-4	-16	16	1
Cc1cccc(-c2noc(-c3ccc4c(c3)OCO4)n2)c1	86	/	82*	-186	186*	0.2
CCN1CCN(c2ccc(NC(=O)c3ccc(C#N)cc3F)cc2Cl)CC1	110	1.3	0	-8	7	1
COc1cc(-c2nc(CN(C)C(C)c3ccncn3)c(C)o2)ccc1F (stereo not given)	101	/	0	7	-7	1
SMILES	STAT1 activator	NF-kB neuron act	FLuc inhib CS	APP transl inh	APP 5'UTR act	FLuc stim CS
CN(C)c1cnn(-c2ccccc2)c(=O)c1Cl	108	1.7	4	2	-2	1
O=C(c1ccc(-c2nc3ccccc3s2)s1)N1CCOCC1	28	1.1	96*	-65	65	0
CC1CN(c2nc3ccccc3cc2-c2ccccc2)CC(C)O1 (stereo not given)	99	0.97	0	-18	18	1
Cc1cccc(-c2cc3nc(C)cc(N4CC(C)CC(C)C4)n3n2)c1 (stereo not given)	111	1.3	-3	-11	11	1
CCn1nc(C)c(CN2CCc3c([nH]c4ccccc34)C2c2ccc(F)c(OC)c2)c1C (stereo not given)	98	1.2	-4	-11	11	1
CCN(Cc1ccncc1)C(=O)CCc1nnc(CCC2CCCCC2)o1	108	1.7	-3	-12	12	1
O=C(Nc1ccccc1)Nc1nnc(-c2ccccc2)o1	107	0.97	1	-11	11	1
Nc1nc(NC(=O)c2ccccc2)nn1-c1ccccc1	112	1.5	7	1	-1	0.9
COc1ccc(C(=O)/C=C/c2cccs2)c(OC(=O)c2cccc([N+](=O)[O-])c2)c1	112	6*	1	-21	21	1
Cc1nnc(NC(=O)c2ccco2)s1	103	1.2	-2	-5	5	1
CCOC(=O)N1CCC(Nc2ncnc3c2cnn3-c2ccc(Cl)cc2)CC1	118	0.81	-3	-15	15	1
CC1CCN(Cc2nc(-c3ccccc3)no2)CC1	142*	3.4*	/	-75	75	/
N#Cc1c(NCCCO)nc(NCc2ccccc2)c2c1CCN(Cc1ccccc1)C2	101	3.3*	-3	-8	8	1
O=C(NC1CC1)c1ccc(-c2nc3ccccc3s2)s1	31	1.1	96*	-83	83	0
Cc1cc([N+](=O)[O-])nn1CCCC(=O)Nc1cccc(Cl)c1Cl	99	1	-8	19	-19	1.1
CSc1ccc(S(=O)(=O)N(CC(=O)NN=C2CCN(C)CC2)c2ccc(C)cc2)cc1	100	1.1	1	15	-15	1
C(=C\c1nnc2c3ccccc3ncn12)/c1ccccc1	148*	3.2	17	72*	-73	0.8
O=C(NC1CCCC1)C(c1ccc(F)cc1)N(Cc1ccccc1Cl)C(=O)CCl (stereo not given)	97	1	-5	4	-4	1.1
CC(C)CN(C)C(=O)CCc1nnc(Cc2cccc(C(F)(F)F)c2)o1	133*	2.1	-5	-66	66	1
CCOC(=O)c1ccc(N2Cc3ccccc3C2=NC(=O)c2cccs2)cc1	115	1.8	0	-98	98	1
Cc1ccnc(N2C(=O)c3cccc4c([N+](=O)[O-])ccc(c34)C2=O)c1	89	4.7*	-3	37	-37	1
CCOc1cc(/C=N/NC(=O)c2cccs2)cc([N+](=O)[O-])c1O	129*	0.92	5	-70	70	0.9
CCOC(=O)N1C2C=C(C)[C@@H]2[C@@H]2CC(=O)N21 (stereo not given in full)	101	1.6	3	-6	7	1
C/C(=N\NC(=O)c1ccc(F)cc1)c1cccc(NC(=O)c2ccco2)c1	101	0.94	50*	-14	14	0.5
O=C(Nc1c(C(=O)Nc2cccc(F)c2)oc2ccccc12)c1ccc2c(c1)OCO2	100	1.2	14	-19	19	0.9

Source: PubChem
